Laboratory results as given in ChEMBL document CHEMBL1138871, “Synthesis and HIV-integrase strand transfer inhibition activity of 7-hydroxy[1,3]thiazolo[5,4-b]pyridin-5(4H)-ones” (Bioorg Med Chem Lett, 2006).

Test: Inhibition of recombinant HIV integrase strand transfer activity
Set-up: species or system Human immunodeficiency virus
Procedure, shortened: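 Recombinant integrase (2 µM) prebound to biotinylated donor DNA (0.66 µM) on streptavidin SPA beads, 5 min 37 °C in 25 mM MOPS pH 7.2, 23 mM NaCl, 10 mM MgCl₂, 10 mM DTT, 10% DMSO. Beads washed and resuspended to 570 nM integrase. Compound (6.7% DMSO final) preincubated 60 min 37 °C. Then [³H] target DNA at 7 nM final added, run 25–45 min 37 °C, EDTA-quenched, read by SPA. Means ± SE.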

Row | SMILES | IC50
1 | O=C(NCc1ccc(F)cc1)c1c(O)c2ncsc2n(-c2cccc([N+](=O)[O-])c2)c1=O | 17 µM
2 | COc1ccc(-n2c(=O)c(C(=O)NCc3ccc(F)cc3)c(O)c3ncsc32)cc1 | 1 µM
3 | O=C(/C=C(\O)c1nc[nH]n1)c1ccc(Cc2ccc(F)cc2)o1 [S-1360] | 0.16 µM
4 | COC(=O)c1c(O)c2ncsc2n(-c2cccc(SC)c2)c1=O | > 500 µM
5 | O=C(NCc1ccc(F)cc1)c1c(O)c2ncsc2n(-c2cccc(C(F)(F)F)c2)c1=O | 7 µM
6 | CC(C)n1c(=O)c(C(=O)NCc2ccc(F)cc2)c(O)c2ncsc21 | 0.19 µM
7 | COC(=O)c1c(O)c2nc(Cc3ccc(F)cc3)sc2n(C)c1=O | 35 µM
8 | COC(=O)c1c(O)c2nc(Cc3ccc(F)cc3)sc2n(-c2ccccc2)c1=O | 282 µM
9 | Cn1c(=O)c(C(=O)NCc2ccc(F)cc2)c(O)c2ncsc21 | 0.7 µM
10 | CSc1cccc(-n2c(=O)c(C(=O)NCc3ccc(F)cc3)c(O)c3ncsc32)c1 | 7 µM
11 | COC(=O)c1c(O)c2ncsc2n(-c2ccccc2)c1=O | > 500 µM
12 | Cn1c(=O)c(C(=O)NCc2ccc(F)cc2)c(O)c2nc(Cc3ccc(F)cc3)sc21 | 151 µM
13 | COC(=O)c1c(O)c2ncsc2n(C)c1=O | > 500 µM
14 | CS(=O)(=O)c1cccc(-n2c(=O)c(C(=O)NCc3ccc(F)cc3)c(O)c3ncsc32)c1 | 0.93 µM
15 | CCn1c(=O)c(C(=O)OC)c(O)c2ncsc21 | 1.23 µM
16 | COC(=O)c1c(O)c2ncsc2[nH]c1=O | > 500 µM
17 | COc1ccc(Cn2c(=O)c(C(=O)NCc3ccc(F)cc3)c(O)c3ncsc32)cc1 | 4 µM
18 | O=C(NCc1ccc(F)cc1)c1c(O)c2nc(Cc3ccc(F)cc3)sc2n(-c2ccccc2)c1=O | 4 µM
19 | COC(=O)c1c(O)c2ncsc2n(Cc2ccc(OC)cc2)c1=O | 4.2 µM
20 | O=C(NCc1ccc(F)cc1)c1c(O)c2ncsc2[nH]c1=O | 1.5 µM
21 | COC(=O)c1c(O)c2ncsc2n(-c2ccc(OC)cc2)c1=O | > 500 µM
22 | COC(=O)c1c(O)c2ncsc2n(-c2cccc(C(F)(F)F)c2)c1=O | > 500 µM
23 | C[S+]([O-])c1cccc(-n2c(=O)c(C(=O)NCc3ccc(F)cc3)c(O)c3ncsc32)c1 (stereo not drawn) | 2 µM
24 | COC(=O)c1c(O)c2ncsc2n(C(C)C)c1=O | 11 µM
25 | COC(=O)c1c(O)c2ncsc2n(-c2cccc([N+](=O)[O-])c2)c1=O | > 500 µM
26 | Cn1c(=O)c(C(=O)NCc2ccc(Cl)cc2)c(O)c2ncsc21 | 2.1 µM
27 | CCn1c(=O)c(C(=O)NCc2ccc(F)cc2)c(O)c2ncsc21 | 0.03 µM
28 | O=C(NCc1ccc(F)cc1)c1c(O)c2ncsc2n(-c2ccccc2)c1=O | 0.4 µM
